Data set [1] has as its system MDA-MB-231. Description: Cytotoxicity against human MDA-MB-231 cells assessed as reduction in cell viability incubated for 48 hrs by MTT assay. It counts as functional, cell-based. The note with it: MDA-MB-231, 48 h. In outline: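 MTT assay in MDA-MB-231 cells grown in DMEM with 10% heat-inactivated FBS at 37 °C and 5% CO2. Cells were seeded at 8000 per well, left 24 h, then exposed for 48 h to 0–25 μM in DMEM with 2% FBS (final DMSO 0.1%). MTT (0.5 mg/mL) was added for 2 h, formazan was dissolved in DMSO and read at 570 nm. Runs were in triplicate and IC50 was derived from the curves.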

The target in a further data set is D(1A) dopamine receptor (Homo sapiens, UniProt P21728). As to the kind of experiment: Binding affinity to dopamine D1 receptor (unknown origin) at 10 uM. The essentials: (§1)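 Primary radioligand-binding screen by the NIMH Psychoactive Drug Screening Program. Each compound was tested at a final concentration of 10 μM in triplicate or quadruplicate, and % inhibition was recorded. Data are mean ± SEM of four independent experiments. Compounds reaching at least 50% antagonist activity went on to secondary dose-response assays.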
Sequence of D(1A) dopamine receptor (P21728 whole entry): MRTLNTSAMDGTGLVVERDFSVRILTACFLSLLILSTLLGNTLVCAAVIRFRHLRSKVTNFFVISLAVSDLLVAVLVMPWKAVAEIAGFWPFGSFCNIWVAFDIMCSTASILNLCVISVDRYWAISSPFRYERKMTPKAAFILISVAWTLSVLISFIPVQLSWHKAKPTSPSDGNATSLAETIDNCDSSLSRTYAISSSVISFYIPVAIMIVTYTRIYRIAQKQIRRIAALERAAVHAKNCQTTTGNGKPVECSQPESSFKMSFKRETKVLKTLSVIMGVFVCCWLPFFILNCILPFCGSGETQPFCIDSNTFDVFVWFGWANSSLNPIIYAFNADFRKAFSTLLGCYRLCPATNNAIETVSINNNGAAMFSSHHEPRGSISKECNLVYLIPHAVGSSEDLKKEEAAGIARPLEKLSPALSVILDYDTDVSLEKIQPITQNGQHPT

Another data set has as its target D(2) dopamine receptor (Homo sapiens, UniProt P14416). As to the kind of experiment: Binding affinity to dopamine D2 receptor (unknown origin) at 10 uM. In outline: as §1
In the next data set the target is D(3) dopamine receptor (Homo sapiens, UniProt P35462). As to the kind of experiment: Binding affinity to dopamine D3 receptor (unknown origin) at 10 uM. Type of data set: ADME. In outline:
as §1

The target of a further data set is T1, D(4) dopamine receptor (Homo sapiens, UniProt P21917).
T1 sequence (P21917 whole entry): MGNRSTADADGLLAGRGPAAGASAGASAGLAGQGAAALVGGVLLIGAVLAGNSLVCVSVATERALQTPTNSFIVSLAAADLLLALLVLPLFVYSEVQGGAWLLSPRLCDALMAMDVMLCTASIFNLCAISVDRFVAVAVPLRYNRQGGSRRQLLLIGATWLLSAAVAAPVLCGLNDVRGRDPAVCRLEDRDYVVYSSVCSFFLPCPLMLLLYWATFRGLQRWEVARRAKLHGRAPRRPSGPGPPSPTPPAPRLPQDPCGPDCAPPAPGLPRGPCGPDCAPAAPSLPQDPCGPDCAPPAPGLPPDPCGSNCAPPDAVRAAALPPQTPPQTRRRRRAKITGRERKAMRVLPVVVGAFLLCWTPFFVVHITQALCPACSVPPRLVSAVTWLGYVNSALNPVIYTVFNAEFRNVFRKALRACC
Description: Binding affinity to dopamine D4 receptor (unknown origin) at 10 uM. In outline:
as §1

A further data set addresses D(1B) dopamine receptor (Homo sapiens, UniProt P21918). Description: Binding affinity to dopamine D5 receptor (unknown origin) at 10 uM. In outline: as §1
Data set [2] addresses Sodium-dependent dopamine transporter (Homo sapiens, UniProt Q01959). Description: Inhibition of DAT (unknown origin).
Another data set deals with Histamine H1 receptor (Homo sapiens, UniProt P35367). As to the kind of experiment: Inhibition of H1R (unknown origin).
Sequence of Histamine H1 receptor (P35367 whole entry): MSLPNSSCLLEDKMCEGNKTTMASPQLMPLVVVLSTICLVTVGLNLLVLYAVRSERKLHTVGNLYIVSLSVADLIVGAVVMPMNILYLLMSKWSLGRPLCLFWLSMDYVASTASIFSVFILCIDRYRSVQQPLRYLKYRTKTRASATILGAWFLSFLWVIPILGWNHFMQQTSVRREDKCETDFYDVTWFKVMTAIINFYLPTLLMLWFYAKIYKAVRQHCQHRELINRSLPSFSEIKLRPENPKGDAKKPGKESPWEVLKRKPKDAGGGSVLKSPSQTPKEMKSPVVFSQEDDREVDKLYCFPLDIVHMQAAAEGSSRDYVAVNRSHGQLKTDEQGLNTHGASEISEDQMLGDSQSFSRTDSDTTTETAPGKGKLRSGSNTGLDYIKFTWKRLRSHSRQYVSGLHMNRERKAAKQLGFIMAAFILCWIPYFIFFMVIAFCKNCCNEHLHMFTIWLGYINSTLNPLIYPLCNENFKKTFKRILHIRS
Data set [3] addresses DAT (sodium-dependent dopamine transporter) (Homo sapiens, UniProt Q01959). As to the kind of experiment: Inhibition of DAT (unknown origin) at 10 uM relative to control. In outline:
as §1

Data set [4] can be described thus: Drug uptake in C57 mouse brain at 10 mg/kg, ip measured after 1 hrs by LC-MS/MS analysis. The note with it: in vivo. Type of data set: ADME, organism-based. In outline:
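Eight-week-old male and female C57 mice (~20 g) received a single 10 mg/kg i.p. dose in ethanol 2.5%, DMSO 2.5%, Tween 80 5%, PEG 400 25% and PBS 65%. Brains were taken after cardiac perfusion at 0–48 h. Tissue was homogenized in PBS (1:3 w/v), extracted with acetonitrile containing internal standard, and quantified by LC-MS/MS against matrix-matched calibration curves. n = 2–4.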

Data set [5] can be described thus: Metabolic stability in Sprague-Dawley rat liver microsomes assessed as parent compound remaining in presence of NADPH measured up to 60 mins by LC-MS/MS analysis. Type of data set: ADME, Microsome. The note with it: 1 h. In outline: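 Pooled male Sprague-Dawley rat liver microsomes (6.2% mixture in potassium phosphate buffer) were used with an NADPH regenerating system. Compound, diluted to 5 μM before mixing, was prewarmed 10 min at 37 °C, then incubated with microsomes at 37 °C with shaking. Samples taken at 0, 5, 15, 30 and 60 min were quenched in ice-cold acetonitrile and centrifuged. Analysis was by LC-MS/MS, giving % remaining versus T0 from peak area ratios. Three independent experiments in triplicate.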

In data set [6] the test system is MDA-MB-231. As to the kind of experiment: Induction of apoptosis in human MDA-MB-231 cells incubated for 48 hrs. It counts as functional, cell-based.
Data set [7] concerns MDA-MB-231. As to the kind of experiment: Induction of apoptosis in human MDA-MB-231 cells at 1 uM incubated for 48 hrs. It counts as functional, cell-based.
Data set [8] concerns MDA-MB-231. As to the kind of experiment: Induction of apoptosis in human MDA-MB-231 cells assessed as fold increase in apoptotic index at 5 uM relative to control. It counts as functional.
Data set [9] relates to MDA-MB-231. Description: Effect on cell cycle in human MDA-MB-231 cells at 0 to 5 uM. Type of data set: functional, cell-based. The settings on record: dose 0-5 µM.
The subject of data set [10] is MDA-MB-231. As to the kind of experiment: Induction of apoptosis in human MDA-MB-231 cells assessed as caspase-3 cleavage. It counts as functional, cell-based. The essentials:
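MDA-MB-231 cells treated 48 h, lysed on ice in RIPA buffer with protease and phosphatase inhibitors, then centrifuged. Equal protein loads were run on SDS-PAGE and transferred to PVDF. Blots were probed for cleaved caspase-3 and total caspase-3 (1:1000), with β-tubulin (1:2000) as loading control. Detection used HRP chemiluminescence with goat anti-rabbit secondary, and bands were quantified by densitometry.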

Data set [11] concerns the target Fibroblast growth factor receptor 1 (Homo sapiens) (UniProt P11362). Description: Inhibition of FGFR1 phosphorylation in human […] cells at 3 to 6 uM incubated for 48 hrs in presence of bFGF by immunoblotting analysis. It counts as cell-based. The note with it: MDA-MB-231, dose 3-6 µM. In outline: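 MDA-MB-231 cells treated 48 h with or without bFGF, lysed in RIPA buffer with protease and phosphatase inhibitors. Equal protein loads were run on SDS-PAGE and transferred to PVDF. Blots were probed with anti-pFGFR1 (1:1000), using β-tubulin (1:2000) as loading control. Bands were detected by HRP chemiluminescence and quantified by densitometry; n = 3.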

Structures are written as SMILES. Activity calls are given as the source filed them. The calls are words filed in the database; no cut-off is given here.

Sequence of D(3) dopamine receptor (P35462 whole entry): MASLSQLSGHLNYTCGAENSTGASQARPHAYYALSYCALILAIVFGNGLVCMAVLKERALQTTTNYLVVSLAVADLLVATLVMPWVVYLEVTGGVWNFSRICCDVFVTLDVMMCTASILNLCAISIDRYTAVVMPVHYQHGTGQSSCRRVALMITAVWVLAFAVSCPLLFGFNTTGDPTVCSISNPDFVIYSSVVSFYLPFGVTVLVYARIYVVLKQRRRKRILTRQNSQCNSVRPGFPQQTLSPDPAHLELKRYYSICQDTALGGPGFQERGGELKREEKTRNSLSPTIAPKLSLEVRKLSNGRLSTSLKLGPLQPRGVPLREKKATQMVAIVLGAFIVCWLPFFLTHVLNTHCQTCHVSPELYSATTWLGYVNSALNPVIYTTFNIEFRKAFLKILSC
Sequence of D(1B) dopamine receptor (P21918 whole entry): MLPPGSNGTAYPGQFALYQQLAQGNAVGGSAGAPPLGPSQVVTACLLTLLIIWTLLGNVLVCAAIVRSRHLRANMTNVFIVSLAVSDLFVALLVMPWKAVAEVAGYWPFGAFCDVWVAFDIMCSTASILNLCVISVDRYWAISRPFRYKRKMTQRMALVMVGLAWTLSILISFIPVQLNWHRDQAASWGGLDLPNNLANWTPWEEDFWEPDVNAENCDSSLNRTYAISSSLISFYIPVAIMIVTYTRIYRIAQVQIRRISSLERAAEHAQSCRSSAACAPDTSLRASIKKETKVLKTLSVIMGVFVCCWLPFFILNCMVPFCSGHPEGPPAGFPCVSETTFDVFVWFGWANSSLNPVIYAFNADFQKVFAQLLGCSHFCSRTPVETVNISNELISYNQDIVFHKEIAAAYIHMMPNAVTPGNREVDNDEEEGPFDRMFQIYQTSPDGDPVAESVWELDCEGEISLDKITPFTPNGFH
Sequence of Fibroblast growth factor receptor 1 (Homo sapiens) (P11362 22-822 limits assumed): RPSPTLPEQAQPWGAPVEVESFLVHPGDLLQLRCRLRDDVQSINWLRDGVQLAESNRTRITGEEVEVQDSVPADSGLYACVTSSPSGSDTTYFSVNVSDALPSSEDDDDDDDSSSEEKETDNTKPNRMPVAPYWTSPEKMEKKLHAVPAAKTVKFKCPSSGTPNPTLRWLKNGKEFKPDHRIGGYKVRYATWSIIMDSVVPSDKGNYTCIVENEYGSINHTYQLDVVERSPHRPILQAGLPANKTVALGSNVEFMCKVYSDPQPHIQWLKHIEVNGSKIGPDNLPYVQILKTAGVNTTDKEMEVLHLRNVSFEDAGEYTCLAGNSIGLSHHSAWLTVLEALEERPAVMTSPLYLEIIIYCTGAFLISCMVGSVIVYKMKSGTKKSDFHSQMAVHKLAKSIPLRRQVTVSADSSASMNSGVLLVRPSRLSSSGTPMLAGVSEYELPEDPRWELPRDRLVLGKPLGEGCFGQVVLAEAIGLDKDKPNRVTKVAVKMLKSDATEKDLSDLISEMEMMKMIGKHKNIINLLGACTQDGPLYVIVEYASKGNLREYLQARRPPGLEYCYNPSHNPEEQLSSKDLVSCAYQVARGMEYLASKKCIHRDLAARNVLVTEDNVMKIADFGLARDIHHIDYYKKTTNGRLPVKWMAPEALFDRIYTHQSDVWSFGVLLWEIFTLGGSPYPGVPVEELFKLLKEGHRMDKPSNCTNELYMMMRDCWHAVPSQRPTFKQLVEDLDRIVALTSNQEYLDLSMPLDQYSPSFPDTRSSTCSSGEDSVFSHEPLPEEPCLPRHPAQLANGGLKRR
Sequence of DAT (sodium-dependent dopamine transporter) (Q01959 whole entry): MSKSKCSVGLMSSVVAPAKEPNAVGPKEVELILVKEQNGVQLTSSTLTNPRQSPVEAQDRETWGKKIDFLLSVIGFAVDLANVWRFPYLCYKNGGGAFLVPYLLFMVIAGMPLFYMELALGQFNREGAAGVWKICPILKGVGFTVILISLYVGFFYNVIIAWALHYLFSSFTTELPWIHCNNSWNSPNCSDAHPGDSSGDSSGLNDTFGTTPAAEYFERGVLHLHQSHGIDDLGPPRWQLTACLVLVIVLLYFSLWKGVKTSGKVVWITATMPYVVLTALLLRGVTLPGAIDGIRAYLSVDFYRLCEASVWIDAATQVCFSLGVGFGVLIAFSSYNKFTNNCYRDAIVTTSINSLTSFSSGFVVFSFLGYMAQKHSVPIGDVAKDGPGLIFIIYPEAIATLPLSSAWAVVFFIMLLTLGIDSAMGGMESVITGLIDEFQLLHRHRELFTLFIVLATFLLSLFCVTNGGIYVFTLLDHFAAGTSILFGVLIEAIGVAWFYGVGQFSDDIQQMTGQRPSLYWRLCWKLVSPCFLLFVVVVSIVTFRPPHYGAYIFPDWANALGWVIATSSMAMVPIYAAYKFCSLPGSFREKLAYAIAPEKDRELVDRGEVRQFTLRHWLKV
Sequence of Sodium-dependent dopamine transporter (Q01959 whole entry): as above
Sequence of D(2) dopamine receptor (P14416 whole entry): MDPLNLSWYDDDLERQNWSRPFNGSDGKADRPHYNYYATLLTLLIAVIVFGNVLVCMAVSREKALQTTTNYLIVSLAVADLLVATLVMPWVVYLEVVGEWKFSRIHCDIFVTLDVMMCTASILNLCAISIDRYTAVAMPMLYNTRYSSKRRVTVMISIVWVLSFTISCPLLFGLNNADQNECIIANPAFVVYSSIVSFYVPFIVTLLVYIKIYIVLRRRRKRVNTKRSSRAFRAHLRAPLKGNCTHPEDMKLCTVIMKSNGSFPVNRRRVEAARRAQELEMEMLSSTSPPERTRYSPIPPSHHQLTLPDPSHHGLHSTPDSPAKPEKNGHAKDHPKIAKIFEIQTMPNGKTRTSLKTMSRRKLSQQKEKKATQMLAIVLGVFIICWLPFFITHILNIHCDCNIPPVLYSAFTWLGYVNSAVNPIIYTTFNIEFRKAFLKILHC

For the molecule `O=C(NCCCCC(c1ccc(F)cc1)c1ccc(F)cc1)Nc1ccc(Cl)cc1`, the IC50 in the data set with MDA-MB-231 [1] is 7.68 µM. Further, the Activity result at D(1A) dopamine receptor, at D(2) dopamine receptor, on D(3) dopamine receptor, at D(4) dopamine receptor and at D(1B) dopamine receptor was “Not Active” throughout. The molecule also gave a Ki in [2] of 0.015 µM. Also, at Histamine H1 receptor, the “inhibition (INH)” value is reported as “Active”. In [3], the inhibition at 10 µM amounted to 82%. For the same molecule, the Drug uptake entry in [4] is on record as “Active”.

For the molecule `O=C(NCCCCC(c1ccc(F)cc1)c1ccc(F)cc1)Nc1ccc([N+](=O)[O-])c(C(F)(F)F)c1`, the IC50 in the data set on MDA-MB-231 [1] turned out to be 4.55 µM. Also, the Stabilty entry in [5] is reported as “Stable”. For the same molecule, in the data set with MDA-MB-231 [6], the Activity entry is “Dose-dependent effect”. Besides, the outcome in the data set with MDA-MB-231 [7] and with MDA-MB-231 [10] was Active. In addition, in the data set with MDA-MB-231 [8], the “fold change (FC)” value came to 10.6. In the data set on MDA-MB-231 [9], the result was inactive. Further, the inhibition entry in data set [11] was “Active”.
